Values joined by “and” are separate entries in the source; they are usually repeats but may differ in a detail not shown here. Identical values can stand only once. Records with an inconclusive call do not appear. Active and inactive are the calls of the source.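 How the source made its calls: active means signal drops with a fitted half-maximal dose within ten times the top tested dose, in every replicate test; inconclusive means replicate tests disagree, or flat partial drop, or poor fit; inactive means the rest, including effects in the wrong direction.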

For orientation: AC50 means the midpoint of the concentration-response curve, whichever way the signal moves.

The subject of the first assay is HMLE_shECad viability, CellTiter-Glo luminescence, 72 h. Description: growth inhibition of breast cancer stem-like cells, dose response, cell-based, HMLE_shECad, CellTiter-Glo luminescence, dry powder, set 6 (AID 504667).
Conditions: not given
An outline of the steps: (§1)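 Material: HMLE_shECad cells, stable E-cadherin knockdown, EMT-induced, CSC-like. Input: 2000 HMLE_shECad cells per well. Medium: serum-free CSC medium for cell seeding and exposure. Incubation: cell adherence ≥4 h at 37 °C, 5% CO2, compound exposure ~70-74 h. Technique: CellTiter-Glo luminescence.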
A general note: Cellular ATP, detected with luciferase, serves as a proxy for viable cell number.
Consider `Cc1csc(NC(=O)c2coc(COc3ccccc3)c2)n1`, for which the half-maximal activity concentration (AC50) was 1.27 µM.

Turning to `CC(C)c1ccc(/C=C/C(=O)NC2=NCCS2)cc1`, the AC50 was 3.23 µM.

Regarding `Cc1csc(NC(=O)c2ccc(COc3cc(Cl)ccc3Cl)o2)n1`, the AC50 is 0.024 µM.

As for `CC(C)Cc1ccc(/C=C/C(=O)NC2=NCCS2)cc1`, the AC50 was 0.386 µM.

With `COc1ccc(/C=C/C(=O)NC2=NCCS2)c(OC)c1`, the AC50 was 10.4 µM.

With `Cc1csc(NC(=O)c2ccc(COc3ccccc3S(C)(=O)=O)o2)n1`, the AC50 was 20.9 µM.

With `Cc1csc(NC(=O)c2ccc(COc3cccc(Oc4ccccc4)c3)o2)n1`, the AC50 was 0.388 µM.

Take `Cc1ccc(OCc2ccc(C(=O)Nc3nc(C)cs3)o2)cc1`: the AC50 was 2.04 µM.

In the case of `Cc1csc(NC(=O)c2ccc(COc3cccc(Cl)c3)o2)n1`, the AC50 was 0.5 µM.

With `Cc1csc(NC(=O)c2ccc(COc3ccccn3)o2)n1`, the half-maximal activity concentration (AC50) is 9.4 µM.

As to `Cc1csc(NCc2ccc(COc3ccccc3)o2)n1`, the AC50 is 28.8 µM.

As for `CCOc1cccc(OCc2ccc(C(=O)Nc3nc(C)cs3)o2)c1`, the AC50 was 0.896 µM.

Turning to `COc1ccc(OCc2ccc(C(=O)Nc3nc(C)cs3)o2)c(F)c1`, the half-maximal activity concentration (AC50) is 3.35 µM.

Turning to `Cc1csc(NC(=O)c2ccc(COC3CCCCC3)o2)n1`, the half-maximal activity concentration (AC50) was 13.6 µM.

`CCc1ccc(/C=C/C(=O)NC2=NCCS2)cc1`: the AC50 is 2.33 µM.

On to `Cc1cc(C)c(OCC(=O)N/N=C/c2ccc[nH]2)c(C)c1`, for which the AC50 is 4.45 µM.

Regarding `Cc1csc(NC(=O)c2ccc(CCc3ccccc3)o2)n1`, the AC50 was 0.794 µM.

As to `Cc1csc(NC(=O)c2ccc(COc3ccccc3)o2)n1`, the AC50 is 1.05 µM.

As for `COc1ccc(Cl)c(OCc2ccc(C(=O)Nc3nc(C)cs3)o2)c1`, the AC50 was 0.08 µM.

As to `Cc1csc(NC(=O)c2ccc(COC3CCCC3)o2)n1`, the concentration at half-maximal activity (AC50) was 28.3 µM.

In the case of `CC(C)c1ccc(/C=C/C(=O)Nc2cncs2)cc1`, the AC50 was 6.44 µM.

`Cc1csc(NC(=O)c2ccc(COc3cccc(OC(F)(F)F)c3)o2)n1`: the AC50 is 0.162 µM.

For the molecule `Cc1cc(Br)ccc1OCC(=O)N/N=C/c1ccc[nH]1`, the AC50 was 3.22 µM.

`Cc1csc(NC(=O)c2ccc(COc3ccccc3F)o2)n1`: the AC50 is 0.007 µM.

In the case of `Cc1cccc(OCc2ccc(C(=O)Nc3nc(C)cs3)o2)c1`, the half-maximal activity concentration (AC50) is 0.123 µM and 0.596 µM.

With `CC(C)c1ccc(/C=C/C(=O)N(C)C2=NCCS2)cc1`, the AC50 is 20.9 µM.

Take `N#Cc1ccc(/C=C/C(=O)NC2=NCCS2)cc1`: the AC50 was 24.6 µM.

In the case of `O=C(COc1c(Cl)cc(Cl)cc1Cl)N/N=C/c1ccc[nH]1`, the AC50 is 1.51 µM.

On to `COc1cccc(OCc2ccc(C(=O)Nc3nc(C)cs3)o2)c1`, for which the AC50 was 0.223 µM.

Turning to `O=C(COc1ccc(Cl)cc1Cl)N/N=C/c1ccc[nH]1`, the AC50 was 3.8 µM.

`Cc1csc(NC(=O)c2ccoc2COc2ccccc2)n1`: the concentration at half-maximal activity (AC50) is 16.6 µM.

Turning to `O=C(Nc1nc(C(F)(F)F)cs1)c1ccc(COc2ccccc2)o1`, the concentration at half-maximal activity (AC50) was 13.8 µM.

For the molecule `Cc1csc(NC(=O)c2ccc(COc3cccc(F)c3)o2)n1`, the AC50 is 3.25 µM.

In the case of `Cc1csc(NC(=O)c2ccc(COCc3ccccc3)o2)n1`, the AC50 was 4.92 µM.

On to `N#Cc1csc(NC(=O)c2ccc(COc3ccccc3)o2)n1`, for which the AC50 was 13.7 µM.

For `Cc1csc(NC(=O)c2ccc(CNc3ccccn3)o2)n1`, the AC50 is 7.55 µM.

With `Cc1csc(NC(=O)c2ccc(CNc3ccccc3)o2)n1`, the AC50 was 0.38 µM.

System in a further assay: not listed separately
The description is as above. Particulars: HMLE_shECad viability, CellTiter-Glo luminescence, 72 h; at 19.5 µM (top of the series). The procedure, abridged:
as §1
For `COCc1ccc(C(=O)Nc2nc(C)cs2)o1`, the activity change, negative = inhibition was -7.05% (inactive).

Take `Cc1csc(NC(=O)c2ccc(COC(C)(C)C)o2)n1`: the activity change, negative = inhibition is -7.02% (inactive).

On to `CC(C)c1ccc(/C=C/C(=O)Nc2nc3ccccc3s2)cc1`, for which the activity change, negative = inhibition was -8.38% (inactive).

With `CNC(=O)c1csc(NC(=O)c2ccc(COc3ccccc3)o2)n1`, the activity change, negative = inhibition was -0.72% (inactive).

With `Cc1csc(NC(=O)c2ccc(COc3cccc(S(C)(=O)=O)c3)o2)n1`, the activity change, negative = inhibition is -5.39% (inactive).

Turning to `CCN(CC)C(=O)c1ccc(COc2ccccc2)o1`, the activity change, negative = inhibition is -1.82% (inactive).

In the case of `C/C(=C\C(=O)NC1=NCCS1)c1ccc(CC(C)C)cc1`, the activity change, negative = inhibition was -2.19% (inactive).

Turning to `O=C(Nc1nncs1)c1ccc(COc2ccccc2)o1`, the activity change, negative = inhibition is -0.185% (inactive).

For the molecule `CC(C)NC(=O)c1ccc(COc2ccccc2)o1`, the activity change, negative = inhibition is -15.6% (inactive).

The same assay, now with this note: HMLE_shECad viability, CellTiter-Glo luminescence, 72 h; at 30 µM (top of the series).
As for `O=C(Nc1nc2cc(F)ccc2s1)c1ccc(COc2ccccc2)o1`, the activity change, negative = inhibition is -21.2% (inactive).

As to `COc1ccc2nc(NC(=O)c3ccc(COc4ccccc4)o3)sc2c1`, the activity change, negative = inhibition is -14.7% (inactive).

`Cc1ccc2cc(C(=O)NC3=NCCS3)n(C)c2c1`: the activity change, negative = inhibition was -5.01% (inactive).

`Cc1csc(NC(=O)c2cocc2COc2ccccc2)n1`: the activity change, negative = inhibition was -3.35% (inactive).

On to `COc1ccc(OC)c2sc(NC(=O)c3ccc(COc4ccccc4)o3)nc12`, for which the activity change, negative = inhibition was -5.85% (inactive).

These data come from PubChem BioAssay AID504667 (Broad Institute, 2011).
